Measured values from ChEMBL document CHEMBL5096186, “Design, Synthesis, and Biological Evaluation of Novel Pyrimido[4,5-b]indole Derivatives Against Gram-Negative Multidrug-Resistant Pathogens” (J Med Chem, 2021).
≈ marks a conversion by molar mass, not a printed value.

Legend:
[1] = Elimination half life in Sprague-Dawley rat at 4 mg/kg, iv measured upto 24 hrs by LC-MS/MS analysis; assay type: ADME, organism-based; settings: in vivo, read-out: beta t1/2 (converted)
Outline: (§1)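 Male Sprague-Dawley rats, n = 3 per group, single intravenous dose. For 4 mg/kg: 180–280 g rats, vehicle 5% DMSO + 5% EtOH + 40% PEG300 + 50% saline, blood from the retrobulbar vein at 0.05–24 h. For 5 and 20 mg/kg: 180–300 g rats, vehicle 5% DMSO + 5% solutol + 90% saline, sampled at 0.083–24 h. Plasma quantified by LC/MS/MS. Parameters from mean plasma concentration by noncompartmental analysis; values are mean ± standard deviation.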

Escherichia coli [2] = experiment: Antibacterial activity against ESBL-producing multidrug resistant Escherichia coli assessed as reduction in bacterial growth incubated for 18 to 20 hrs by CLSI based microdilution method; assay type: functional; settings: time 18-20 hrs
Outline: (§2)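 Broth microdilution per CLSI. Compounds dissolved in DMSO (levofloxacin and meropenem in water) as 64 μg/mL stock, then serial twofold dilutions in broth giving 64 to 0.008 μg/mL. […] Clinical isolates tested as several strains per group; racemic GP-1 served as positive control; values given as MIC ranges.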

Pseudomonas aeruginosa [3] = experiment: Antibacterial activity against wild type Pseudomonas aeruginosa ATCC 27853 assessed as reduction in bacterial growth incubated for 18 to 20 hrs by CLSI based microdilution method; assay type: functional; settings: time 18-20 hrs
Outline: (§3)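 CLSI broth microdilution. Compounds in DMSO (levofloxacin and meropenem in water), serial twofold dilutions in broth, 64 to 0.008 μg/mL. […] Results reported as MIC ranges across strains.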

Acinetobacter baumannii [4] = experiment: Antibacterial activity against wild type Acinetobacter baumannii NCTC 13304 assessed as reduction in bacterial growth incubated for 18 to 20 hrs by CLSI based microdilution method; assay type: functional; settings: time 18-20 hrs; outline: as §2
Escherichia coli [5] = experiment: Antibacterial activity against multidrug resistant wild type Escherichia coli ATCC BAA-2340 assessed as reduction in bacterial growth incubated for 18 to 20 hrs by CLSI based microdilution method; assay type: functional; settings: time 18-20 hrs; outline: as §2
Acinetobacter baumannii [6] = experiment: Antibacterial activity agains OXA23-producing multidrug resistant Acinetobacter baumannii assessed as reduction in bacterial growth incubated for 18 to 20 hrs by CLSI based microdilution method; assay type: functional; settings: time 18-20 hrs; outline: as §2
Klebsiella pneumoniae [7] = experiment: Antibacterial activity against KPC2-producing multidrug resistant Klebsiella pneumoniae assessed as reduction in bacterial growth incubated for 18 to 20 hrs by CLSI based microdilution method; assay type: functional; settings: time 18-20 hrs; outline: as §2
[8] = Metabolic stability in human liver microsome assessed as metabolic bioavailability at 0.1 uM in presence of NADPH incubated upto 60 mins by LC-MS/MS analysis; assay type: ADME; settings: liver microsomes
Outline: (§4)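 Compound at 0.1 μM final, in 0.01% DMSO with 0.005% BSA. Incubated with rat or human liver microsomes at 0.33 mg/mL in 0.1 M Tris-HCl, pH 7.4, with 5 mM MgCl₂ and 1 mM NADPH, at 37 °C. Samples at 0, 7, 17, 30 and 60 min quenched with cold methanol and analysed by LC-MS/MS. Half-life, Cl_int and MF% derived as previously described.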

[9] = Metabolic stability in rat liver microsome assessed as elimination half life at 0.1 uM in presence of NADPH incubated upto 60 mins by LC-MS/MS analysis; assay type: ADME; settings: liver microsomes, read-out: beta t1/2; outline: as §4
[10] = Metabolic stability in human liver microsome assessed as intrinsic clearance at 0.1 uM in presence of NADPH incubated upto 60 mins by LC-MS/MS analysis; assay type: ADME; settings: microsomes, 1 h; outline: as §4
Klebsiella pneumoniae [11] = experiment: Antibacterial activity agains wild type Klebsiella pneumoniae ATCC BAA-1705 assessed as reduction in bacterial growth incubated for 18 to 20 hrs by CLSI based microdilution method; assay type: functional; settings: time 18-20 hrs; outline: as §3
Escherichia coli [12] = experiment: Antibacterial activity against multidrug resistant wild type Escherichia coli NCTC 13353 assessed as reduction in bacterial growth incubated for 18 to 20 hrs by CLSI based microdilution method; assay type: functional; settings: time 18-20 hrs; outline: as §2
[13] = biological target: Voltage-gated inwardly rectifying potassium channel KCNH2 (Homo sapiens, UniProt Q12809); experiment: Inhibition of hERG potassium channel assessed as […] at -80 mV holding potential incubated for 120 seconds by whole cell-automated voltage clamp analysis assay; assay type: toxicity
Outline: (§5)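 Automated whole-cell patch clamp, holding potential −80 mV. Voltage protocol applied every 20 s. Baseline set with external solution containing 0.1% DMSO and stabilised 3 min. Compound applied until steady state, at least 3 min, then washout. Maximum tested concentration 40 μM, or 3 μM for cisapride as positive control.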

[14] = AUC (0 to infinity) in Sprague-Dawley rat at 4 mg/kg, iv measured upto 24 hrs by LC-MS/MS analysis; assay type: ADME, organism-based; set-up: time < 24 hrs, dose 4 mg/kg, route iv; settings: in vivo; outline: as §1
[15] = MRT in Sprague-Dawley rat at 4 mg/kg, iv measured upto 24 hrs by LC-MS/MS analysis; assay type: ADME, organism-based; settings: in vivo; outline: as §1
Pseudomonas aeruginosa [16] = experiment: Antibacterial activity against multidrug resistant Pseudomonas aeruginosa strains 15 1 to 3 assessed as reduction in bacterial growth incubated for 18 to 20 hrs by CLSI based microdilution method; assay type: functional; settings: time 18-20 hrs; outline: as §2
Escherichia coli [17] = experiment: Antibacterial activity against Escherichia coli ATCC 35218 strains 15 1 to 3 assessed as reduction in bacterial growth incubated for 18 to 20 hrs by CLSI based microdilution method; assay type: functional; settings: time 18-20 hrs; outline: as §3
[18] = Clearance in Sprague-Dawley rat at 4 mg/kg, iv measured upto 24 hrs by LC-MS/MS analysis; assay type: ADME, organism-based; settings: in vivo; outline: as §1
Escherichia coli [19] = experiment: Antibacterial activity against ESBL-producing Escherichia coli ATCC 35218 strains 15 1 to 3 assessed as reduction in bacterial growth incubated for 18 to 20 hrs by CLSI based microdilution method; assay type: functional; settings: time 18-20 hrs; outline: as §3
[20] = tested on: Staphylococcus epidermidis; experiment: Antibacterial activity against methicillin-sensitive Staphylococcus epidermidis strains 15 1 to 4 assessed as reduction in bacterial growth incubated for 18 to 20 hrs by CLSI based microdilution method; assay type: functional; settings: time 18-20 hrs; outline: as §2
[21] = Metabolic stability in human liver microsome assessed as elimination half life at 0.1 uM in presence of NADPH incubated upto 60 mins by LC-MS/MS analysis; assay type: ADME; settings: liver microsomes, read-out: beta t1/2; outline: as §4
[22] = Metabolic stability in rat liver microsome assessed as metabolic bioavailability at 0.1 uM in presence of NADPH incubated upto 60 mins by LC-MS/MS analysis; assay type: ADME; settings: liver microsomes; outline: as §4
Staphylococcus aureus = experiment: Antibacterial activity against methicillin-sensitive Staphylococcus aureus strains 15 1 to 4 assessed as reduction in bacterial growth incubated for 18 to 20 hrs by CLSI based microdilution method; assay type: functional; settings: time 18-20 hrs; outline: as §2
Pseudomonas aeruginosa [23] = experiment: Antibacterial activity against IMP4-producing multidrug resistant Pseudomonas aeruginosa assessed as reduction in bacterial growth incubated for 18 to 20 hrs by CLSI based microdilution method; assay type: functional; settings: time 18-20 hrs; outline: as §2
Klebsiella pneumoniae [24] = experiment: Antibacterial activity agains wild type Klebsiella pneumoniae ATCC BAA-2470 assessed as reduction in bacterial growth incubated for 18 to 20 hrs by CLSI based microdilution method; assay type: functional; settings: time 18-20 hrs; outline: as §2
[25] = Volume of distribution at the steady state in Sprague-Dawley rat at 4 mg/kg, iv measured upto 24 hrs by LC-MS/MS analysis; assay type: ADME, organism-based; settings: in vivo, read-out: Vdss; outline: as §1
[26] = biological target: hERG (KCNH2) potassium channel (Homo sapiens, UniProt Q12809); experiment: Inhibition of hERG potassium channel assessed as maximum inhibition rate at 40 uM at -80 mV holding potential incubated for 120 seconds by whole cell-automated voltage clamp analysis assay relative to control; assay type: toxicity; settings: time 120 sec; outline: as §5
[27] = Metabolic stability in rat liver microsome assessed as intrinsic clearance at 0.1 uM in presence of NADPH incubated upto 60 mins by LC-MS/MS analysis; assay type: ADME; settings: microsomes, 1 h; outline: as §4
[28] = Volume of distribution at the steady state in Sprague-Dawley rat at 5 mg/kg, iv measured upto 24 hrs by LC-MS/MS analysis; assay type: ADME, organism-based; settings: in vivo, read-out: Vdss; outline: as §1
[29] = AUC (0 to infinity) in Sprague-Dawley rat at 5 mg/kg, iv measured upto 24 hrs by LC-MS/MS analysis; assay type: ADME, organism-based; set-up: time < 24 hrs, dose 5 mg/kg, route iv; settings: in vivo; outline: as §1
[30] = MRT in Sprague-Dawley rat at 5 mg/kg, iv measured upto 24 hrs by LC-MS/MS analysis; assay type: ADME, organism-based; settings: in vivo; outline: as §1
[31] = Elimination half life in Sprague-Dawley rat at 5 mg/kg, iv measured upto 24 hrs by LC-MS/MS analysis; assay type: ADME, organism-based; settings: in vivo, read-out: beta t1/2 (converted); outline: as §1
[32] = Clearance in Sprague-Dawley rat at 5 mg/kg, iv measured upto 24 hrs by LC-MS/MS analysis; assay type: ADME, organism-based; settings: in vivo; outline: as §1

Sequence of hERG (KCNH2) potassium channel (Q12809 whole entry): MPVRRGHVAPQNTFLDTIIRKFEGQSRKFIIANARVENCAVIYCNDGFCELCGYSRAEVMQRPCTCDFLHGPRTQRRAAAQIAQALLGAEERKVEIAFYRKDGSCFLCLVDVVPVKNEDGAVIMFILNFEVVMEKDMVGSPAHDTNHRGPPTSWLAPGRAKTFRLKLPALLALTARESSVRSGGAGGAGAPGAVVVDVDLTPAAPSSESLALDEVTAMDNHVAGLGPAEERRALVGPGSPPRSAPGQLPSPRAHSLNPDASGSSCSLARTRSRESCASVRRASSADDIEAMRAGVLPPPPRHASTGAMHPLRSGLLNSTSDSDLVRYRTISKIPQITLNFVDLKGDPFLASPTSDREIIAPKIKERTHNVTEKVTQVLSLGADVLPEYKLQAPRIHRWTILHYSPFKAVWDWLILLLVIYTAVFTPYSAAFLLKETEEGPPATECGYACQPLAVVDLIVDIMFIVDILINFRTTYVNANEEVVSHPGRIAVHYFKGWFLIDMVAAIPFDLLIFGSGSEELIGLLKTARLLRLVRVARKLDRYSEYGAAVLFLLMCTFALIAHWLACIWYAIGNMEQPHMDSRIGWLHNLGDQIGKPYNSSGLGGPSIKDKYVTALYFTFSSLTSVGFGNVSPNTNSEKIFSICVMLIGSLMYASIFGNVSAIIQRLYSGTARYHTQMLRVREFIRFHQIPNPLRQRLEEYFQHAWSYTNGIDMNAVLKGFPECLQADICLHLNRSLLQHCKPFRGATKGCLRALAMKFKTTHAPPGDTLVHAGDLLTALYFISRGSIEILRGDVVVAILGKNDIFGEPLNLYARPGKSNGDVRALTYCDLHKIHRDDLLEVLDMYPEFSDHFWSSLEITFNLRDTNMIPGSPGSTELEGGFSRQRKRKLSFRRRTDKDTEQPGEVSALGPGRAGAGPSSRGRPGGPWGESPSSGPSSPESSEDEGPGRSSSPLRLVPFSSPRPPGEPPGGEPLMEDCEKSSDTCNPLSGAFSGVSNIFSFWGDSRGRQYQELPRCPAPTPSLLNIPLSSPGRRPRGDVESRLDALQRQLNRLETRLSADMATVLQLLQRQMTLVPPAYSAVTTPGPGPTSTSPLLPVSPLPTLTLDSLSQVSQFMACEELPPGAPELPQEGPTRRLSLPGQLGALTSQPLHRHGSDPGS
Sequence of Voltage-gated inwardly rectifying potassium channel KCNH2 (Q12809 whole entry): as above

SMILES | MIC (Escherichia coli [2]) [µg/mL] | MIC (Pseudomonas aeruginosa [3]) [µg/mL] | MIC (Acinetobacter baumannii [4]) [µg/mL] | MIC (Escherichia coli [5]) [µg/mL] | MIC (Acinetobacter baumannii [6]) [µg/mL] | MIC (Klebsiella pneumoniae [7]) [µg/mL] | Fh at 1 h, 0.1 µM [8] [%] | half-life at 0.1 µM [9] [h] | CLH [10] [mL/min/g] | MIC (Klebsiella pneumoniae [11]) [µg/mL] | MIC (Escherichia coli [12]) [µg/mL] | half-life at 0.1 µM [21] [h] | Fh at 1 h, 0.1 µM [22] [%] | MIC (Pseudomonas aeruginosa [23]) [µg/mL] | MIC (Klebsiella pneumoniae [24]) [µg/mL] | CLH [27] [mL/min/g] | Vd [28] [L/kg] | AUC(0-inf) [29] [ng·h/mL] | MRT [30] [h] | half-life [31] [h] | other results
CCC(CN)=C1CN(c2nc(Oc3cnc(C(C)O)nc3)nc3[nH]c4c(NC)cc(F)cc4c23)C1 (configuration not stated) | 0.5 (≈ 1.04 µM) | 4 (≈ 8.36 µM) | 0.5 (≈ 1.04 µM) | 1 (≈ 2.09 µM) | 0.5 (≈ 1.04 µM) | 4 (≈ 8.36 µM) | 33.8 | 0.253 | 38.4 | 8 (≈ 16.7 µM) | 0.5 (≈ 1.04 µM) | 0.912 | 24.3 | > 8 | 2 (≈ 4.18 µM) | 138.4 |  |  |  |  | half-life [1]: 2.7 h; IC50 [13]: > 40 µM; AUC(0-inf) [14]: 983 ng·h/mL; MRT [15]: 2.1 h; MIC (Pseudomonas aeruginosa [16]): 16 µg/mL (≈ 33.4 µM); MIC (Escherichia coli [17]): 0.25 µg/mL (≈ 0.522 µM); clearance [18]: 71.5 mL/min/kg; MIC (Escherichia coli [19]): 0.5 µg/mL (≈ 1.04 µM); MIC [20]: < 0.008 µg/mL; MIC (Staphylococcus aureus): < 0.008 µg/mL; Vd [25]: 9.3 L/kg; inhibition at 2 min, 40 µM [26]: 36%
[2H]C([2H])([2H])Nc1cc(F)cc2c1[nH]c1nc(Oc3cnc(C)nc3)nc(N3CC(=C(C)[C@@H](C)N)C3)c12 | 0.5 (≈ 1.11 µM) | 2 (≈ 4.43 µM) | 0.25 (≈ 0.554 µM) | 0.25 (≈ 0.554 µM) | 0.25 (≈ 0.554 µM) | 1 (≈ 2.21 µM) | 62.6 | 0.163 | 11.7 | 4 (≈ 8.86 µM) | 0.125 (≈ 0.277 µM) | 2.98 | 17.2 | 4 (≈ 8.86 µM) | 2 (≈ 4.43 µM) | 215 | 44.5 | 634 | 5.6 | 6.5 | clearance [32]: 132 mL/min/kg
[2H]C([2H])([2H])Nc1cc(F)cc2c1[nH]c1nc(Oc3cnc(C)nc3)nc(N3CC(=C(C)C(C)N)C3)c12 (configuration not stated) | 0.25 (≈ 0.554 µM) | 2 (≈ 4.43 µM) | 0.25 (≈ 0.554 µM) | 0.25 (≈ 0.554 µM) | 0.25 (≈ 0.554 µM) | 1 (≈ 2.21 µM) | 66 | 0.337 | 10.1 | 4 (≈ 8.86 µM) | 0.125 (≈ 0.277 µM) | 3.47 | 30 | 4 (≈ 8.86 µM) | 2 (≈ 4.43 µM) | 104 | 43.2 | 696 | 5.9 | 7.2 | IC50 [13]: > 40 µM; clearance [32]: 121 mL/min/kg; inhibition at 2 min, 40 µM [26]: 14.2%
CCNc1cc(F)cc2c1[nH]c1nc(Oc3cnc(C)nc3)nc(N3CC(=C(C)[C@@H](C)N)C3)c12 | 4 (≈ 8.65 µM) | > 64 | 2 (≈ 4.32 µM) | 1 (≈ 2.16 µM) | 2 (≈ 4.32 µM) | > 8 |  |  |  | > 64 | 1 (≈ 2.16 µM) |  |  | > 64 | > 64 |  | 16.7 | 1290 | 4.3 | 6.7 | clearance [32]: 64.7 mL/min/kg
